Test results taken from ChEMBL document CHEMBL2331509, “Design, synthesis, characterization and anti-inflammatory evaluation of novel pyrazole amalgamated flavones” (2013).

Assays:
Rattus norvegicus [1] = assay: Antiinflammatory activity in Wistar rat assessed as inhibition of carrageenan-induced paw volume at 100 mg/kg, po measured after 6 hrs of carrageenan challenge (reference value: 1.69 +/- 0.08 ml); type: functional
Rattus norvegicus [2] = assay: Antiinflammatory activity in Wistar rat assessed as inhibition of carrageenan-induced paw volume at 100 mg/kg, po measured after 1 hr of carrageenan challenge (reference value: 0.94 +/- 0.05 ml); type: functional
[3] = target: T1, Prostaglandin G/H synthase 1 (Ovis aries) (UniProt P05979); assay: Inhibition of ovine COX1 assessed as appearance of oxidized N,N,N,N'- tetramethyl-p-phenylenediamine at 100 uM
T1 sequence (whole entry): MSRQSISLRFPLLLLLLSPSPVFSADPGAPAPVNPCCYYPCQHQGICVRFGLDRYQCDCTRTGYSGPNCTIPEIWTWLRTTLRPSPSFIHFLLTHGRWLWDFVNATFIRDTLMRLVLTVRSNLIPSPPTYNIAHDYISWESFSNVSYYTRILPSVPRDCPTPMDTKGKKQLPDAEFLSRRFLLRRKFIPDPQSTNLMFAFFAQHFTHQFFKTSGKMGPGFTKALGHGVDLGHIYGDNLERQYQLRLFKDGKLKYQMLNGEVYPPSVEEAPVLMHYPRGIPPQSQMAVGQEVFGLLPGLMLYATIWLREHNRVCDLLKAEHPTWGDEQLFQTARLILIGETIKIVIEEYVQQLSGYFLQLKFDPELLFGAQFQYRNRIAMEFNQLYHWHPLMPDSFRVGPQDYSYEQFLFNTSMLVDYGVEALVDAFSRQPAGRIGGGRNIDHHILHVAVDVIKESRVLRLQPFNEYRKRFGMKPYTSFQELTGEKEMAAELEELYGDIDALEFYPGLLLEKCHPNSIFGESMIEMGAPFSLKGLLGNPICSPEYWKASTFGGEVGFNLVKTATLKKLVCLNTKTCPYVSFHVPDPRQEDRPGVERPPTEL
In short: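 Colorimetric ovine COX screening kit. The reaction held assay buffer, heme, COX-1 enzyme and test sample at 100 µM. The COX peroxidase activity was followed by the appearance of oxidized TMPD at 590 nm. Inhibition was calculated as (1 − T/C)×100, where C is the absorbance of the uninhibited well.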

Rattus norvegicus [4] = assay: Antiinflammatory activity in Wistar rat assessed as inhibition of carrageenan-induced paw volume at 100 mg/kg, po measured after 3 hrs of carrageenan challenge (reference value: 1.17 +/- 0.1 ml); type: functional
Mus musculus = assay: Antiinflammatory activity in mouse assessed as inhibition of acetic acid-induced vascular permeability by measuring Evan's blue dye leakage at 100 mg/kg, po administered 1 hr before acetic acid challenge measured after 30 mins; type: functional
In short: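 Mice, n=6 per group, were dosed orally at 100 mg/kg; the vehicle was 2% gum acacia at 10 mL/kg. After 1 h they received 0.25 mL of 0.6% v/v acetic acid i.p., then immediately 10% w/v Evans blue at 10 mL/kg i.v. by tail vein. After 30 min they were killed with ether. The viscera were irrigated with 5 mL saline; the perfusate was filtered, made up to 10 mL, and dye read at 620 nm.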

Row | SMILES | Activity (Rattus norvegicus [1]) [mL] | Activity (Rattus norvegicus [2]) [mL] | inhibition [3] [%] | Activity (Rattus norvegicus [4]) [mL] | inhibition in vivo at 100 mg/kg (Mus musculus) [%]
1 | COc1cc(OC)c2c(=O)cc(-c3ccc(F)cc3F)oc2c1-c1ccnn1C | 1.44 | 0.78 | 51.6 | 1.01 | –
2 | COc1cc(OC)c2c(=O)cc(-c3ccc(F)c(F)c3)oc2c1-c1ccnn1C | 1.2 | 0.79 | 52.8 | 0.99 | –
3 | COc1cc(OC)c2c(=O)cc(-c3ccc(F)cc3)oc2c1-c1ccnn1C | 1.17 | 0.76 | 54.1 | 1.05 | 51.9
4 | COc1cc(OC)c2c(=O)cc(-c3ccc4c(c3)OCO4)oc2c1-c1ccnn1C | 1.07 | 0.86 | 51.6 | 0.92 | 25.3
5 | COc1ccc(-c2cc(=O)c3c(OC)cc(OC)c(-c4ccnn4C)c3o2)cc1OC | 0.99 | 0.79 | 48.4 | 0.96 | 68.2
6 | COc1cc(OC)c2c(=O)cc(-c3cccs3)oc2c1-c1ccnn1C | 1.55 | 0.91 | 60 | 1.18 | –
7 | COc1ccc2c(c1)c(CC(=O)O)c(C)n2C(=O)c1ccc(Cl)cc1 [INDOMETHACIN] | 0.78 | 0.86 | – | 0.95 | 70.4
8 | COc1cc(OC)c2c(=O)cc(-c3cccc([N+](=O)[O-])c3)oc2c1-c1ccnn1C | 1.02 | 1.04 | 47.4 | 1 | 33.3
9 | COc1cc(OC)c2c(=O)cc(-c3ccccc3)oc2c1-c1ccnn1C | 1.22 | 0.77 | 54.1 | 0.91 | –
10 | COc1cc(OC)c2c(=O)cc(-c3c(Cl)cccc3Cl)oc2c1-c1ccnn1C | 1.01 | 0.79 | 48.9 | 1.46 | 57.8
11 | COc1cc(OC)c2c(=O)cc(-c3ccco3)oc2c1-c1ccnn1C | 0.88 | 0.87 | 20.4 | 0.94 | 60.5
12 | COc1cc(OC)c2c(=O)cc(-c3ccc(Br)cc3)oc2c1-c1ccnn1C | 1.11 | 0.81 | 54.1 | 0.99 | 35.1
13 | COc1cc(OC)c(-c2cc(=O)c3c(OC)cc(OC)c(-c4ccnn4C)c3o2)c(OC)c1 | 0.97 | 0.83 | 45.7 | 0.95 | 72.3
14 | COc1cc(OC)c2c(=O)cc(-c3c(F)cccc3F)oc2c1-c1ccnn1C | 1.44 | 0.88 | 52.2 | 1.24 | –
15 | COc1cc(OC)c2c(=O)cc(-c3ccc(Cl)cc3Cl)oc2c1-c1ccnn1C | 1.32 | 0.89 | 46.1 | 1.11 | –
